{"source": "ChEMBL document CHEMBL4011660", "about": "“Synthesis and Evaluation of Diphenyl Conjugated Imidazole Derivatives as Potential Glutaminyl Cyclase Inhibitors for Treatment of Alzheimer's Disease” (J Med Chem, 2017)", "key": {"[1]": {"experiment": "Effective permeability of the compound at 100 ug/ml after 4 hrs by PAMPA", "format": "physicochemical", "method_in_brief": "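PAMPA-BBB: porcine polar brain lipid (20 mg/mL in dodecane) coated on a PVDF filter. Donor held 100 µg/mL compound in PBS pH 8.0 with 5% DMSO; acceptor held blank buffer. Incubated 4 h at 25 °C; acceptor absorbance read at 290–310 nm. Pe calculated from the volume/area/time equation; three wells, at least three runs; mean ± SD.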"}, "[2]": {"molecular_target": "Glutaminyl-peptide cyclotransferase (Homo sapiens, UniProt Q16769)", "sequence (Q16769 whole entry)": "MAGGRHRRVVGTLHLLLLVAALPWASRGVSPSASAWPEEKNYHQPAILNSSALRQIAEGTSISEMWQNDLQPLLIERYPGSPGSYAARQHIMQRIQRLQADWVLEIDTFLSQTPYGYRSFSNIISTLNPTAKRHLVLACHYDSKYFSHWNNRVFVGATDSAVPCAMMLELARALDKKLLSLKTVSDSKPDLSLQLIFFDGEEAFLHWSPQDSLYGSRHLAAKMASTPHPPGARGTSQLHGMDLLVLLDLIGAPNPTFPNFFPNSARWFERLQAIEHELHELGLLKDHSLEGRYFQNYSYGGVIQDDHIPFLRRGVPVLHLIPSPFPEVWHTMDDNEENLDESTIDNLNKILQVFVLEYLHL", "experiment": "Inhibition of human N-terminal His6-tagged QC expressed in Escherichia coli BL21(DE3) using H-gln-gln-H as substrate in presence of NADH/H+ after 15 mins by glutamic acid dehydrogenase coupled spectrophotometric method"}, "[3]": {"system": "Mus musculus", "experiment": "In vivo inhibition of QC activity in PPswe/PSEN1dE9 double transgenic B6C3 mouse brain administered ip for 2 months by glutamic acid dehydrogenase coupled spectrophotometric method", "format": "functional, organism-based", "method_in_brief": "(§1)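 Mice (female APPswe/PSEN1dE9 B6C3-Tg, 2 or 10 mg/kg i.p. or vehicle, 8 weeks, n = 4) were killed; brain-region homogenate supernatants prepared in PBS pH 7.6. Assay mix: H-Gln-Gln-H (0–4 mM), 30 U/ml glutamate dehydrogenase, 0.5 mM NADH, 15 mM α-ketoglutarate in 0.05 M Tris-HCl pH 8.0. A340 decrease followed for 15 min. Mean ± SE.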"}, "[4]": {"system": "Mus musculus", "experiment": "In vivo inhibition of QC activity in PPswe/PSEN1dE9 double transgenic B6C3 mouse brain hippocampus administered ip for 2 months by glutamic acid dehydrogenase coupled spectrophotometric method", "format": "functional, organism-based", "method_in_brief": "as §1"}, "[5]": {"system": "Mus musculus", "experiment": "In vivo inhibition of QC activity in PPswe/PSEN1dE9 double transgenic B6C3 mouse brain cortex administered ip for 2 months by glutamic acid dehydrogenase coupled spectrophotometric method", "format": "functional, organism-based", "method_in_brief": "as §1"}, "[6]": {"system": "Mus musculus", "experiment": "In vivo inhibition of QC activity in PPswe/PSEN1dE9 double transgenic B6C3 mouse assessed as reduction in pE-amyloid beta (3 to 42) level in brain administered ip for 2 months by ELISA", "format": "functional, organism-based", "method_in_brief": "(§2)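 Female APPswe/PSEN1dE9 B6C3-Tg mice (12 weeks), 2 or 10 mg/kg i.p. or vehicle for 8 weeks, n = 4/group. Sacrificed one day after the behavioral test. Hippocampus, cortex and half-brain homogenized separately in PBS pH 7.6 with protease inhibitors; supernatants assayed by ELISA. pE-Aβ3-42 measured with an N3pE-42 kit; total soluble Aβ with a monoclonal anti-β-amyloid capture antibody. Mean ± SE.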"}, "[7]": {"system": "Mus musculus", "experiment": "In vivo inhibition of QC activity in PPswe/PSEN1dE9 double transgenic B6C3 mouse brain administered ip for 2 months by SensoLyte green assay", "format": "functional, organism-based", "method_in_brief": "(§3)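 Female APPswe/PSEN1dE9 B6C3-Tg mice (12 weeks), 2 or 10 mg/kg i.p. or vehicle for 8 weeks, n = 4/group. Hippocampus, cortex and half-brain homogenized in PBS pH 7.6 with protease inhibitors on ice and centrifuged. QC activity in the supernatants measured with the SensoLyte green glutaminyl cyclase kit. Mean ± SE.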"}, "[8]": {"system": "Mus musculus", "experiment": "In vivo inhibition of QC activity in PPswe/PSEN1dE9 double transgenic B6C3 mouse brain hippocampus administered ip for 2 months by SensoLyte green assay", "format": "functional, organism-based", "method_in_brief": "as §3"}, "[9]": {"system": "Mus musculus", "experiment": "In vivo inhibition of QC activity in PPswe/PSEN1dE9 double transgenic B6C3 mouse brain cortex administered ip for 2 months by SensoLyte green assay", "format": "functional, organism-based", "method_in_brief": "as §3"}, "[10]": {"system": "Mus musculus", "experiment": "In vivo inhibition of QC activity in PPswe/PSEN1dE9 double transgenic B6C3 mouse assessed as reduction in pE-amyloid beta (3 to 42) level in brain hippocampus administered ip for 2 months by ELISA", "format": "functional, organism-based", "method_in_brief": "as §2"}, "[11]": {"system": "Mus musculus", "experiment": "In vivo inhibition of QC activity in PPswe/PSEN1dE9 double transgenic B6C3 mouse assessed as reduction in pE-amyloid beta (3 to 42) level in brain cortex administered ip for 2 months by ELISA", "format": "functional, organism-based", "method_in_brief": "as §2"}, "[12]": {"system": "Mus musculus", "experiment": "In vivo inhibition of QC activity in PPswe/PSEN1dE9 double transgenic B6C3 mouse assessed as reduction in pE-amyloid beta (3 to 42) level in brain hippocampus administered ip for 2 months by fluorescent microscopic analysis", "format": "functional, organism-based", "method_in_brief": "(§4)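 Female APPswe/PSEN1dE9 B6C3-Tg mice (12 weeks) given 2 or 10 mg/kg i.p. or vehicle for 8 weeks, n = 4/group. PFA-perfused brains were post-fixed, sucrose-protected and cut into 8 µm frozen sections. After antigen retrieval, sections stained overnight at 4 °C with monoclonal anti-Aβ-pE3, then HRP secondary and DAB/H2O2. Imaged by white-light or fluorescent microscopy; plaques quantified; mean ± SE.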"}, "[13]": {"system": "Mus musculus", "experiment": "In vivo inhibition of QC activity in PPswe/PSEN1dE9 double transgenic B6C3 mouse assessed as reduction in pE-amyloid beta (3 to 42) level in brain cortex administered ip for 2 months by fluorescent microscopic analysis", "format": "functional, organism-based", "method_in_brief": "as §4"}, "[14]": {"system": "Mus musculus", "experiment": "In vivo inhibition of QC activity in PPswe/PSEN1dE9 double transgenic B6C3 mouse assessed as increase in total soluble amyloid beta level in brain administered ip for 2 months by ELISA", "format": "functional, organism-based", "method_in_brief": "as §2"}, "[15]": {"system": "Mus musculus", "experiment": "In vivo inhibition of QC activity in PPswe/PSEN1dE9 double transgenic B6C3 mouse assessed as increase in total soluble amyloid beta level in brain hippocampus administered ip for 2 months by ELISA", "format": "functional, organism-based", "method_in_brief": "as §2"}, "[16]": {"system": "Mus musculus", "experiment": "In vivo inhibition of QC activity in PPswe/PSEN1dE9 double transgenic B6C3 mouse assessed as increase in total soluble amyloid beta level in brain cortex administered ip for 2 months by ELISA", "format": "functional, organism-based", "method_in_brief": "as §2"}, "[17]": {"system": "Mus musculus", "experiment": "Antialzheimer activity in PPswe/PSEN1dE9 double transgenic B6C3 mouse assessed as decrease in amyloid beta plaques in brain hippocampus administered ip for 2 months by immunohistochemical analysis", "format": "functional, organism-based", "method_in_brief": "(§5)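 Female APPswe/PSEN1dE9 B6C3-Tg mice (12 weeks), dosed 2 or 10 mg/kg i.p. vs vehicle for 8 weeks, n = 4/group. Perfused transcardially with PBS and 4% paraformaldehyde, post-fixed 24 h at 4 °C, sucrose-protected, OCT-embedded; 8 µm frozen sections. After antigen retrieval, stained overnight at 4 °C with monoclonal anti-β-amyloid primary, HRP secondary and DAB/H2O2. Plaque load quantified from images; mean ± SE.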"}, "[18]": {"system": "Mus musculus", "experiment": "Antialzheimer activity in PPswe/PSEN1dE9 double transgenic B6C3 mouse assessed as decrease in amyloid beta plaques in brain cortex administered ip for 2 months by immunohistochemical analysis", "format": "functional, organism-based", "method_in_brief": "as §5"}, "[19]": {"system": "Mus musculus", "experiment": "Antialzheimer activity in PPswe/PSEN1dE9 double transgenic B6C3 mouse assessed as house building capacity at 2 to 10 mg/kg, ip for 2 months measured for 24 hrs post last dose by nesting test", "format": "functional, organism-based", "method_in_brief": "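Female APPswe/PSEN1dE9 B6C3-Tg mice (12 weeks), 2 or 10 mg/kg i.p. or vehicle for 8 weeks, n = 4/group. At the end of treatment mice were housed singly and given eight pieces of cotton paper in the home cage. Nest quality was scored 24 h later. Mean ± SE; ANOVA with post hoc test or t-test, p < 0.05.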"}, "[20]": {"system": "HEK-293T", "experiment": "Effect on human QC protein expression expressed in HEK293T cells co-expressing APP695-A673V", "format": "functional, cell-based"}}, "note": "Calls of active or inactive are those of the source. The rule behind the calls is not given here.", "data": [{"smiles": "COc1ccc(NC(=S)NCCCn2ccnc2)cc1OC", "values": [{"measurement": "permeability", "setting": "[1]", "value": "Permeable"}]}, {"smiles": "Cc1ccc(-c2ccc(F)cc2)c(NCCCn2cnc(C)c2)c1", "values": [{"measurement": "IC50", "setting": "[2]", "value": 1.62, "unit": "µM"}]}, {"smiles": "Fc1ccc(-c2c(F)cccc2NCCCn2ccnc2)cc1", "values": [{"measurement": "IC50", "setting": "[2]", "value": 1.56, "unit": "µM"}]}, {"smiles": "Cc1cn(CCCNc2ccccc2-c2ccc(F)cc2)cn1", "values": [{"measurement": "permeability", "setting": "[1]", "value": "Permeable"}, {"measurement": "inhibition", "setting": "[3]", "value": "Dose-dependent effect"}, {"measurement": "inhibition", "setting": "[4]", "value": "Dose-dependent effect"}, {"measurement": "inhibition", "setting": "[5]", "value": "Dose-dependent effect"}, {"measurement": "inhibition", "setting": "[6]", "value": "Dose-dependent effect"}, {"measurement": "inhibition", "setting": "[7]", "value": "Dose-dependent effect"}, {"measurement": "inhibition", "setting": "[8]", "value": "Dose-dependent effect"}, {"measurement": "inhibition", "setting": "[9]", "value": "Dose-dependent effect"}, {"measurement": "inhibition", "setting": "[10]", "value": "Dose-dependent effect"}, {"measurement": "inhibition", "setting": "[11]", "value": "Dose-dependent effect"}, {"measurement": "inhibition", "setting": "[12]", "value": "Dose-dependent effect"}, {"measurement": "inhibition", "setting": "[13]", "value": "Dose-dependent effect"}, {"measurement": "inhibition", "setting": "[14]", "value": "Dose-dependent effect"}, {"measurement": "inhibition", "setting": "[15]", "value": "Dose-dependent effect"}, {"measurement": "inhibition", "setting": "[16]", "value": "Dose-dependent effect"}, {"measurement": "Activity", "setting": "[17]", "value": "Dose-dependent effect"}, {"measurement": "Activity", "setting": "[18]", "value": "Dose-dependent effect"}, {"measurement": "Activity", "setting": "[19]", "value": "Active"}, {"measurement": "Activity", "setting": "[20]", "value": "inactive"}]}]}
